Experimental data collected from several papers.
Each line is one published result; the experiments were not run side by side.
Cell line: A549
Read-out: cell growth or viability

Compound | test | conditions | IC50 [µM]
CCC(=O)Nc1cc(Nc2nc(N3CCc4sccc4C3)c3cccnc3n2)c(OC)cc1N1CCC(N(C)C)CC1 | MTT |  | 1.25
COc1cccc2c1C(=O)c1c(O)c3c(c(O)c1C2=O)C[C@@](O)(C(=O)CO)C[C@@H]3O[C@H]1C[C@H](N)[C@H](O)[C@H](C)O1 | MTT | 48 h | 5.06
COc1cc([C@@H]2c3cc4c(cc3[C@@H](O[C@@H]3O[C@@H]5CO[C@@H](C)O[C@H]5[C@H](O)[C@H]3O)[C@H]3COC(=O)[C@H]23)OCO4)cc(OC)c1O | MTT | 72 h | 2
CC(=O)O[C@H]1C(=O)[C@@]2(C)[C@H]([C@H](OC(=O)c3ccccc3)[C@]3(O)C[C@H](OC(=O)[C@H](O)[C@@H](NC(=O)c4ccccc4)c4ccccc4)C(C)=C1C3(C)C)[C@]1(OC(C)=O)CO[C@@H]1C[C@@H]2O | SRB |  | 0.03
CC1=C(O)C(=O)C=C2C1=CC=C1[C@@]2(C)CC[C@@]2(C)[C@@H]3C[C@](C)(C(=O)OCCCCO)CC[C@]3(C)CC[C@]12C | MTT | 48 h | 3.06
CC(C)C[C@H](NC(=O)[C@H](Cc1ccccc1)NC(=O)c1cnccn1)B(O)O | ATP luminescence |  | 0.02
CCCCNC(=O)NNC(=O)c1ccc(Nc2nccc(-c3ccccn3)n2)cc1 | MTT | 24 h | > 40
O=C(/N=C1\SCC(=O)N1C1CCCCC1)c1ccc2ccccc2c1 |  | 48 h | 18.8
COc1c(C)c(OC)c2c(c1C)OC(c1ccccc1)CC2=O (centres unmarked) | SRB | 72 h | > 50
COC(C)(C)CCC[C@](C)(O)[C@H]1CC[C@]2(C)[C@@H]1[C@H](O)C[C@@H]1[C@@]3(C)CC[C@H](O)C(C)(C)[C@@H]3CC[C@]12C | MTT | 72 h | 4.88
C=CC(=O)Nc1cc(Nc2nc(N3CCc4sccc4C3)c3cccnc3n2)c(OC)cc1N(C)CCN(C)C | MTT |  | 21.9
CC(C)Cc1ccc(-c2nn(-c3ccc(S(C)(=O)=O)cc3)cc2/C=N\N=C2/NC(=O)CS2)cc1 | MTT | 48 h | 3.44
CC(=O)OCCOC(=O)[C@]1(C)CC[C@]2(C)CC[C@]3(C)C4=CC=C5C(=CC(=O)C(O)=C5C)[C@]4(C)CC[C@@]3(C)[C@@H]2C1 | MTT | 48 h | 3.19
CN1C(=O)/C(=N\NC(=O)c2cc3ccccc3[nH]2)c2cc(Cl)ccc21 |  |  | 2.13
COc1ccc(C(=O)O[C@@H]2CN3Cc4c(cc5c(c4OC)OCO5)[C@@]24C=C[C@H](OC)C[C@@H]34)cc1OC | WST-1 |  | 2.6
COc1c(C)cnc(COc2ccc(NC(=O)Nc3ccc(Cl)cc3)cc2)c1C | MTT | 72 h | 13.7
CC(C)(C)NC(=O)NNC(=O)c1ccc(Nc2nccc(-c3ccc(Cl)cc3)n2)cc1 | MTT |  | 19.5
CN(C)CCn1cccc1/C=N/NC(=O)Nc1cc2c(Nc3ccc(F)c(Cl)c3)ncnc2cc1O[C@H]1CCOC1 | MTT | 72 h | 1.84
COc1ccccc1/C=C/CNCC(O)COc1cccc2[nH]c3ccccc3c12 (centres unmarked) | CCK-8 | 72 h | 7.9
COc1c(C)cnc(COc2ccc(NC(=O)Nc3cccc(C(F)(F)F)c3)cc2)c1C | MTT | 72 h | 20.2
COc1ccc(-c2csc(Nc3ccc4c(O)ncnc4c3)n2)cc1 | MTT |  | 25

Compound | test | conditions | IC50 [µM]
CCCCC/C=C/C(=O)CCc1ccc(O)c(OC)c1 | SRB |  | 18.6
CCN(CC)CCn1cccc1/C=N/NC(=O)Nc1cc2c(Nc3ccc(F)c(Cl)c3)ncnc2cc1O[C@H]1CCOC1 | MTT | 72 h | 1.59
Cc1ccc(C)n1-c1ccc(-c2nnc(-c3ccc(Br)cc3)[nH]2)cc1 | MTT | 72 h | 225
O=C(N/N=C/c1cccn1CCCN1CCCC1)Nc1cc2c(Nc3ccc(F)c(Cl)c3)ncnc2cc1O[C@H]1CCOC1 | MTT | 72 h | 4.36
COc1cc([C@@H]2c3cc4c(cc3[C@@H](O[C@@H]3O[C@@H]5CO[C@@H](C)O[C@H]5[C@H](O)[C@H]3O)[C@H]3COC(=O)[C@H]23)OCO4)cc(OC)c1O | MTT | 48 h | 11.9
COCCCOc1ccnc(COc2ccc(NC(=O)Nc3ccc(Cl)cc3)cc2)c1C | MTT | 72 h | 10.2
COc1cc(N(C)CCN(C)C)c(NC(=O)C=C(C)C)cc1Nc1nc(N2CCc3sccc3C2)c2sccc2n1 | MTT |  | 27.9
O=C(N/N=C/CN1CCCCC1)Nc1cc2c(Nc3ccc(F)c(Cl)c3)ncnc2cc1O[C@H]1CCOC1 | MTT | 72 h | 4.2
Nc1ccn([C@@H]2O[C@H](CO)[C@@H](O)C2(F)F)c(=O)n1 | CCK-8 | 72 h | 0.0151
C=CC(=O)Nc1cc(Nc2nc(N3CCc4sccc4C3)c3cccnc3n2)c(OC)cc1N1CCC(N(C)C)CC1 | MTT |  | 0.393
O=c1[nH]cc(F)c(=O)[nH]1 | MTT | 48 h | 37.2
COc1ccccc1/C=C/CNCC(O)COc1ccc2[nH]c3ccccc3c2c1 (centres unmarked) | CCK-8 | 72 h | 9.1
COc1cc2ncnc(Nc3ccc(F)c(Cl)c3)c2cc1NC(=O)N/N=C/c1cccn1CCCN1CCN(C)CC1 | MTT | 72 h | 3.23
COc1cccc(/C=C2\SC(=S)N(CC(=O)Nc3ccccc3)C2=O)c1 | MTT |  | 32
CC(C)Cc1ccc(-c2nn(-c3ccc(S(C)(=O)=O)cc3)cc2/C=N/N=c2\[nH]c(-c3ccc(Br)cc3)cs2)cc1 | MTT | 48 h | 15.3
Cc1c(OCC(F)(F)F)ccnc1COc1ccc(NC(=O)Nc2ccc(Cl)c(C(F)(F)F)c2)cc1 | MTT | 72 h | 4.35
COc1cc([C@@H]2c3cc4c(cc3[C@@H](O[C@@H]3O[C@@H]5CO[C@@H](C)O[C@H]5[C@H](O)[C@H]3O)[C@H]3COC(=O)[C@H]23)OCO4)cc(OC)c1O | fluorescence | 48 h | 4.1
COc1ccccc1OCCN(C)CC(O)COc1cccc2[nH]c3ccccc3c12 (centres unmarked) | CCK-8 | 72 h | 33.3
Brc1ccc(Nc2nc(NCCc3ccccc3)nc(NCCc3ccccc3)n2)cc1 | SRB | 72 h | 19.7
O=C(NC(=S)NCc1ccc(CNC(=S)NC(=O)c2ccc3ccccc3c2)cc1)c1ccc2ccccc2c1 |  | 48 h | 2.82
